The values below come from ChEMBL document CHEMBL4177662, “Phosphamide-containing diphenylpyrimidine analogues (PA-DPPYs) as potent focal adhesion kinase (FAK) inhibitors with enhanced activity against pancreatic cancer cell lines” (Bioorg Med Chem, 2017).

In one assay the target is Focal adhesion kinase 1 (Homo sapiens, UniProt Q05397). The experiment in a line: Inhibition of recombinant human N-terminal His-tagged FAK cytoplasmic domain (393 to 698 residues) expressed in baculovirus infected sf9 cells assessed as reduction in autophosphorylation after 60 mins by ADP-Glo kinase assay. Put shortly: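 ADP-Glo luminescence assay. The kinase reaction ran in 1× kinase buffer with compound at 1 to 200 nM, for 60 min at room temperature. ADP-Glo reagent was then added to stop the reaction and deplete leftover ATP (40 min, room temperature). Detection reagent converted ADP to ATP for luciferase read-out (30 min). IC50 from curve fitting, mean ± SE of three independent experiments.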
Chain of Focal adhesion kinase 1 (Q05397 whole entry, the tested form may be a part): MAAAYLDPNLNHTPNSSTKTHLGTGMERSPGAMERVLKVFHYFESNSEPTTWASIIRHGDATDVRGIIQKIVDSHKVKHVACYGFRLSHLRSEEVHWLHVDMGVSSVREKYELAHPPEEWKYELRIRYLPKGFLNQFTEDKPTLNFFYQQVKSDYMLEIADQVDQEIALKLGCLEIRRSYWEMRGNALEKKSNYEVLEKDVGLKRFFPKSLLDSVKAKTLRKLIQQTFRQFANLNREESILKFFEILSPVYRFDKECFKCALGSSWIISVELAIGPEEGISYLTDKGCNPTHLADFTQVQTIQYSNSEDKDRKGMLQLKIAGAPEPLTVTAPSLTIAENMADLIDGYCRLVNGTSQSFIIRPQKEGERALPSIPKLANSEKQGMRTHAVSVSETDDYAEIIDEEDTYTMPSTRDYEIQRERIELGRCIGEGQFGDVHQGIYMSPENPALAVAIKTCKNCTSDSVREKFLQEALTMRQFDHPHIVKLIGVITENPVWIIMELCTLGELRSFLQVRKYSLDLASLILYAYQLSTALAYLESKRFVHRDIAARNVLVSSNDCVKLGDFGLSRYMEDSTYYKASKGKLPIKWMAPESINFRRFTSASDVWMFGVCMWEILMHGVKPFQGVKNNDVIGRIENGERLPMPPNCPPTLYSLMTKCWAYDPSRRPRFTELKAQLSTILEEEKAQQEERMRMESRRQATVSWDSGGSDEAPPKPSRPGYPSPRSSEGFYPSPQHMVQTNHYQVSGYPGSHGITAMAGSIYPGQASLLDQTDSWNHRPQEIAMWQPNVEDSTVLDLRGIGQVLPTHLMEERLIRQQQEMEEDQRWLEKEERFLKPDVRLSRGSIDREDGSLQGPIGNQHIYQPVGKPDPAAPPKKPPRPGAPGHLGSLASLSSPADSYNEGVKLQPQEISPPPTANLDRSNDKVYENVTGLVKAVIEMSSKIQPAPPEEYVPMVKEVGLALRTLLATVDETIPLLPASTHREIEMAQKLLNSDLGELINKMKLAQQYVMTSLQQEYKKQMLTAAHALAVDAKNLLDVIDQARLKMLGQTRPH
For orientation: ADP-Glo first removes unused ATP, then detects ADP through luciferase.

Assay [1] deals with ASPC1. The assay can be described thus: Antiproliferative activity against human Aspc-1 cells after 72 hrs by MTT assay. As to conditions: ASPC1, 72 h. It counts as functional, cell-based. Put shortly:
(§1)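 Cells grown in DMEM with 10% FBS and 1% penicillin-streptomycin at 37 °C, 5% CO2. Seeded at 4,000 to 5,000 cells/well, cultured one day, then exposed to compounds for 72 h at 1.25 to 40 μmol/L, five replicates per concentration. MTT absorbance read at 570 nm. IC50 from five-point dose-response curves; mean of at least three separate experiments.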
On the technique in general: Formazan colour is commonly taken as a measure of viable cells.

The subject of another assay is PANC-1. The assay can be described thus: Antiproliferative activity against human PANC1 cells after 72 hrs by MTT assay. In kind it is functional, cell-based. The following applies: PANC-1, 72 h. Put shortly:
as §1

Assay [2] concerns ASPC1. The experiment in a line: Antiproliferative activity against human Aspc-1 cells assessed as cell viability at 0.5 uM after 24 hrs by MTT assay (reference value: 100%). In kind it is functional. As to conditions: ASPC1, 24 h, read-out: Activity.
The test system of assay [3] is ASPC1. The experiment in a line: Antiproliferative activity against human Aspc-1 cells assessed as cell viability at 0.5 uM after 48 hrs by MTT assay (reference value: 98.1%). In kind it is functional. The following applies: ASPC1, 48 h, read-out: Activity.
Assay [4] concerns ASPC1. The assay can be described thus: Induction of apoptosis in human Aspc-1 cells assessed as late apoptotic cells at 2.5 uM after 72 hrs by Annexin V-FITC/propidium iodide staining-based flow cytometry (reference value: 0%). It counts as functional. Put shortly: (§2)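 AsPC-1 cells (3 to 5×10^5 per well) were treated with DMSO solvent control or compound for 72 h in medium with 5% FBS. Cells were then stained with Annexin V-FITC and propidium iodide and analysed by flow cytometry. One representative experiment shown.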
On the technique in general: Flow cytometry measures light scatter and fluorescence of single cells or particles in a stream.

For assay [5], the system named is ASPC1. The experiment in a line: Induction of apoptosis in human Aspc-1 cells assessed as necrotic cells at 2.5 uM after 72 hrs by Annexin V-FITC/propidium iodide staining-based flow cytometry (reference value: 0%). It counts as functional. Put shortly: as §2
Assay [6] concerns ASPC1. The experiment in a line: Induction of apoptosis in human Aspc-1 cells assessed as viable cells at 2.5 uM after 72 hrs by Annexin V-FITC/propidium iodide staining-based flow cytometry (reference value: 100%). It counts as functional. As to conditions: ASPC1, 72 h, read-out: Activity. The method, boiled down: as §2
Assay [7] has as its system ASPC1. The assay can be described thus: Induction of apoptosis in human Aspc-1 cells assessed as late apoptotic cells at 5 uM after 72 hrs by Annexin V-FITC/propidium iodide staining-based flow cytometry (reference value: 0%). It counts as functional. Put shortly: as §2
Assay [8] relates to ASPC1. The assay can be described thus: Induction of apoptosis in human Aspc-1 cells assessed as necrotic cells at 5 uM after 72 hrs by Annexin V-FITC/propidium iodide staining-based flow cytometry (reference value: 0%). In kind it is functional. The method, boiled down: as §2
Assay [9] has as its system ASPC1. The assay can be described thus: Induction of apoptosis in human Aspc-1 cells assessed as viable cells at 5 uM after 72 hrs by Annexin V-FITC/propidium iodide staining-based flow cytometry (reference value: 100%). In kind it is functional. As to conditions: ASPC1, 72 h, read-out: Activity. The method, boiled down:
as §2

The subject of assay [10] is ASPC1. The assay can be described thus: Cell cycle arrest in human Aspc-1 cells assessed as accumulation at G2/M phase at 1 uM after 72 hrs by propidium iodide staining-based flow cytometry (reference value: 0.89%). It counts as functional.
Assay [11] concerns ASPC1. The assay can be described thus: Cell cycle arrest in human Aspc-1 cells assessed as accumulation at G2/M phase at 2.5 uM after 72 hrs by propidium iodide staining-based flow cytometry (reference value: 0.89%). In kind it is functional.
Assay [12] concerns ASPC1. The experiment in a line: Cell cycle arrest in human Aspc-1 cells assessed as accumulation at S phase at 5 uM after 72 hrs by propidium iodide staining-based flow cytometry (reference value: 59.70%). It counts as functional.
Assay [13] deals with ASPC1. The assay can be described thus: Cell cycle arrest in human Aspc-1 cells assessed as accumulation at G2/M phase at 5 uM after 72 hrs by propidium iodide staining-based flow cytometry (reference value: 0.89%). In kind it is functional.
Assay [14] concerns the target T1, Aurora kinase A (Homo sapiens) (UniProt O14965).
T1 sequence (whole entry): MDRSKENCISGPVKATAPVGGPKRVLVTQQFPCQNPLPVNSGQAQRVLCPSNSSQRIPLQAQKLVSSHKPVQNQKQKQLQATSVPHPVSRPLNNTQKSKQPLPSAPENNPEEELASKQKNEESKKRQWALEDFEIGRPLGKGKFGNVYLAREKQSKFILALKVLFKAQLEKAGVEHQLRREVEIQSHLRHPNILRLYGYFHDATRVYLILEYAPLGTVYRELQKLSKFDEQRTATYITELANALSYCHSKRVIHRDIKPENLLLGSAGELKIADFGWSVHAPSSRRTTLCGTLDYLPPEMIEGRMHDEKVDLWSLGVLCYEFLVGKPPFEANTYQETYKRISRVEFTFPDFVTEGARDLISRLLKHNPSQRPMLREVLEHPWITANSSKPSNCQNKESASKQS
The experiment in a line: Inhibition of recombinant full length His-tagged human Aurora A expressed in baculovirus expression system at 100 nM relative to control. Put shortly:
(§3)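 Percent inhibition of kinase activity at a single 100 nM test concentration, from an outsourced biochemical profiling screen.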

Assay [15] has as its target Tyrosine-protein kinase BTK (Homo sapiens) (UniProt Q06187). The assay can be described thus: Inhibition of recombinant full length His-tagged human BTK cytoplasmic domain expressed in baculovirus expression system at 100 nM relative to control. The method, boiled down: as §3
The subject of assay [16] is ASPC1. The assay can be described thus: Antiproliferative activity against human Aspc-1 cells assessed as cell viability at 4 uM after 24 hrs by MTT assay (reference value: 100%). In kind it is functional. As to conditions: ASPC1, 24 h, read-out: Activity.
Assay [17] deals with ASPC1. The assay can be described thus: Antiproliferative activity against human Aspc-1 cells assessed as cell viability at 8 uM after 24 hrs by MTT assay (reference value: 100%). It counts as functional. As to conditions: ASPC1, 24 h, read-out: Activity.
The subject of assay [18] is ASPC1. The assay can be described thus: Antiproliferative activity against human Aspc-1 cells assessed as cell viability at 8 uM after 72 hrs by MTT assay (reference value: 97%). It counts as functional. The following applies: ASPC1, 72 h, read-out: Activity.
The next assay concerns BXPC-3. The experiment in a line: Antiproliferative activity against human BxPC3 cells assessed as cell viability at 0.5 uM after 72 hrs by MTT assay (reference value: 97%). In kind it is functional. As to conditions: BXPC-3, 72 h, read-out: Activity.
Assay [19] has as its system PANC-1 (human). The experiment in a line: Antiproliferative activity against human PANC-1 cells assessed as cell viability at 8 uM after 72 hrs by MTT assay (reference value: 97%). The following applies: PANC-1, 72 h.
In assay [20] the test system is PANC-1 (human). The assay can be described thus: Antiproliferative activity against human PANC-1 cells assessed as cell viability at 8 uM after 24 hrs by MTT assay (reference value: 100%). As to conditions: PANC-1, 24 h.
Assay [21] concerns PANC-1 (human). The experiment in a line: Antiproliferative activity against human PANC-1 cells assessed as cell viability at 4 uM after 48 hrs by MTT assay (reference value: 98.8%). The following applies: PANC-1, 48 h.

One may read the IC50 as the concentration that gives 50% inhibition. As a reminder, the inhibition is the change of the read-out against control, counted positive when it falls.

Chain of Tyrosine-protein kinase BTK (Homo sapiens) (Q06187 whole entry, the tested form may be a part): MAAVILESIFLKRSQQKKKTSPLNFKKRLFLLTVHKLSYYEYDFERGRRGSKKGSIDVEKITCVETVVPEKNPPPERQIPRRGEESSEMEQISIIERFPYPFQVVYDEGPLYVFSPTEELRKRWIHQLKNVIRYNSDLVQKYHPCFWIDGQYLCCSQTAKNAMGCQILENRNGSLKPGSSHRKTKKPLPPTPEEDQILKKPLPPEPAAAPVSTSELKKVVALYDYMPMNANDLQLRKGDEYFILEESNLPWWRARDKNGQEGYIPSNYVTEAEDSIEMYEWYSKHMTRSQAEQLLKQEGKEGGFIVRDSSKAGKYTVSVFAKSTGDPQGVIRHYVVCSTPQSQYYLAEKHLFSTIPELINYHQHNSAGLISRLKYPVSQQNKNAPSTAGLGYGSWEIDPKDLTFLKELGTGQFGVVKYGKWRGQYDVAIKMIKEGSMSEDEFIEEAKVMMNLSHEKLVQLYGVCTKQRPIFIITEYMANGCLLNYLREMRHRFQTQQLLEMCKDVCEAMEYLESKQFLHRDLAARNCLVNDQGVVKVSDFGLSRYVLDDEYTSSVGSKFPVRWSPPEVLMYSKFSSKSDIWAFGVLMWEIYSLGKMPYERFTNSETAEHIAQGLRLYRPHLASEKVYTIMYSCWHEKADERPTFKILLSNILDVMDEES

Take `CCOP(=O)(CCCOc1ccc(Nc2ncc([N+](=O)[O-])c(Nc3ccccc3C(=O)NC)n2)cc1)N1CCOCC1` (centres undefined): the IC50 on Focal adhesion kinase 1 is 4.65 nM; in the assay on ASPC1 [1], 1660 nM; with PANC-1 it was above 40000 nM. Further, the viability at 0.5 µM in the assay on ASPC1 [2] was found to be 99.4%; in the assay on ASPC1 [3] it was 97.4%; in the assay with BXPC-3, 69.8%. Also, the Activity was 20.7% in the assay with ASPC1 [4]; 2.9% in the assay on ASPC1 [5]; 40.3% in the assay on ASPC1 [7]; 3.3% in the assay on ASPC1 [8]; 13% with ASPC1 [10]; 16.54% in the assay on ASPC1 [11]. For the same compound, the Activity in the assay on ASPC1 [12] is 37.82%; in the assay with ASPC1 [13] it was 22.11%. Moreover, the viability at 2.5 µM with ASPC1 [6] was 55.3%. Besides, the viability at 5 µM in the assay on ASPC1 [9] is 40.1%. For the same compound, the figures for the inhibition in assay [14] and in assay [15] were 48% and 33%, respectively. In addition, the viability at 4 µM in the assay on ASPC1 [16] was 68%; in the assay with PANC-1 (human) [21], 61.6%. Besides, the viability at 8 µM in the assay on ASPC1 [17] stood at 56.8%; in the assay on ASPC1 [18], 16.8%; in the assay with PANC-1 (human) [19], 18.1%; in the assay with PANC-1 (human) [20], 87.3%.
